# Data from PMC5707466 (Chemical Science, 2015).
# Where two headings read alike, the source gives them in different places. Where no end group is shown, it is not given here. [ ]: non-standard residue; d: D form. AzaTyr = not defined here
# Columns and labels:
# CD36 [1] = molecular target: T1, CD36 (Homo sapiens, UniProt P16671); assay: CD36 SPR biosensor with dialysis chamber; assay type: binding; settings: for SPR signal change: 10 μM peptide, buffer (PBS), CD36 sensor
# In short: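 Hexahistidine-tagged CD36 was captured by Cu2+ chelation on a 3-MPA-LHDLHD-OH monolayer. The monolayer was self-assembled overnight, then NTA-coupled via EDC/NHS. A PDMS spacer was filled with PBS and capped with a 0.4 μm-pore membrane. Peptide in PBS, untreated serum or whole blood was injected into the reservoir for 90 min per concentration. Triplicates ran in separate sensing chambers, with blank serum/blood in the reference channel and background subtracted.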
# CD36 [2] = molecular target: T1, CD36; assay: CD36 SPR biosensor without dialysis chamber; assay type: binding; settings: matrix not stated
# CD36 [3] = molecular target: T1, CD36; settings: saline solution (stated for DBG178); CD36 SPR biosensor; cited from earlier work
# [4] = with microporous membrane
# [5] = Theoretical effective diffusion through microporous membrane; settings: 200 nm membrane pore radius
# In short: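 This is a calculation, not a measurement: Deff/D0 through the membrane was computed with the Renkin equation from hydrodynamic radius (RH) and pore radius (RP), with a membrane pore diameter of 0.4 μm. Theoretical effective diffusion times assumed continuous stirring of the chambers.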
# [6] = SPR monitoring of sucrose diffusion/equilibration in dialysis chamber; assay type: physicochemical; settings: for t eff unstirred (experimental): passive mixing, fit of SPR data with eqn (2); for experimental effective diffusion time: unstirred
# In short: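 The dialysis chamber was a PDMS spacer (150 μm–1.0 mm) on the gold prism, filled with PBS and topped by a 0.4 μm-pore membrane. The sensor carried a 3-MPA-LHDLHD-OH monolayer. Sucrose was injected into the reservoir, and the SPR response was followed in the sensing chamber. Neither chamber was stirred, so mixing was by diffusion only. Effective diffusion time was fitted with c = ceq(1 – e^(–t/teff)).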
# [7] = SPR calibration with sucrose solutions; assay type: physicochemical; settings: absence of the microporous membrane; calibration slope
# In short: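 The SPR instrument was calibrated without the microporous membrane by successive injections of sucrose solutions with refractive indices from 1.33772 to 1.35589. Sensitivity is the response per refractive index unit (nm/RIU).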
# [8] = molecular target: hexahistidine-tagged type B scavenger receptor CD36 (cluster of differentiation 36) (UniProt P16671); assay: SPR
# [9] = molecular target: hexahistidine-tagged type B scavenger receptor CD36 (cluster of differentiation 36) (UniProt P16671); assay: SPR; remark: listed apart in the source
# [10] = molecular target: hexahistidine-tagged type B scavenger receptor CD36 (cluster of differentiation 36) (UniProt P16671); assay: SPR; remark: listed apart in the source
# T1 sequence (P16671 whole entry): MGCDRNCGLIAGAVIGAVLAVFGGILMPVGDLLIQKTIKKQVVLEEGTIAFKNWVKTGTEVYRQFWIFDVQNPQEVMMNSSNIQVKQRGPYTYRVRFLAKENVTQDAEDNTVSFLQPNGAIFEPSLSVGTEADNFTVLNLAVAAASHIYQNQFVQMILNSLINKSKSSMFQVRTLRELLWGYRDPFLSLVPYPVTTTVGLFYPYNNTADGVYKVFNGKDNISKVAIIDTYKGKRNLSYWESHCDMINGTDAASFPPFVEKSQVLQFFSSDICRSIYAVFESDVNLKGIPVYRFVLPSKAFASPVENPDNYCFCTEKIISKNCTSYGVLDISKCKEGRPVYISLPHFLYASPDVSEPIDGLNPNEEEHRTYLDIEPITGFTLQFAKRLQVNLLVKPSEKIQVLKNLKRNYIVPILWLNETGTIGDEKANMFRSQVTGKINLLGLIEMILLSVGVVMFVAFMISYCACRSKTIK
# Sequence of hexahistidine-tagged type B scavenger receptor CD36 (cluster of differentiation 36) (P16671 whole entry): as above
molecule,measurement,setting,value
His-D-Trp-Ala-AzaTyr-D-Phe-Lys-NH2 [DBG178],SPR response,"CD36 [1]; 7.5 μM, human serum, dialysis chamber, 90 min, reference-subtracted, triplicate",0.49 ± 0.02 nm
same,SPR signal change,CD36 [1]; dialysis chamber,0.28 ± 0.11 nm
same,concentrations that could not be detected,"CD36 [1]; dialysis chamber, saline/PBS, 90 min per concentration",below 5 μM
same,difference in SPR response with vs without dialysis chamber,CD36 [1]; highest concentration,12%
same,SPR response with the microdialysis chamber,"CD36 [1]; highest concentration, matrix not stated",0.78 nm
same,calibration curve signal in human serum (in words),"CD36 [1]; human serum vs PBS, same concentration range, Fig. 3",increased in signal compared to PBS
same,SPR response at nanomolar concentrations,"CD36 [1]; nanomolar range, dialysis chamber",below the detection limit of the SPR sensor
same,analysis time sufficient to reach equilibrium of the SPR sensor,"CD36 [1]; whole blood, dialysis chamber, Fig. SI4",90 min
same,SPR response in whole blood (in words),"CD36 [1]; whole human blood, 5, 7.5 and 10 μM, vs human serum, Fig. 3",in great agreement with human serum
same,SPR response without the dialysis chamber,"CD36 [2]; 8.75 μM, no dialysis chamber",0.71 ± 0.10 nm
same,SPR response without the microporous membrane,CD36 [2]; highest concentration,0.89 nm
same,Kd,CD36 [3],5 µM
BSA: bovine serum albumin (BSA) (MW = 66.4 kDa),diffusion time required to observe a significant SPR response / large shift,[4],~8 h
"His-D-Trp-AzaLeu-Trp-D-Phe-Ala-NH2 [CP-2B(i), reference compound]",SPR signal change,CD36 [1]; dialysis chamber,–0.073 ± 0.030 nm
same,Kd,CD36 [3],31 µM
"OC[C@H]1O[C@@](CO)(O[C@H]2O[C@H](CO)[C@@H](O)[C@H](O)[C@H]2O)[C@@H](O)[C@@H]1O [Sucrose, sucrose]",RH/RP,[5],0.00235
same,t eff unstirred (experimental),[6]; spacer 0.15 mm,5529 s
same,t eff unstirred (experimental),[6]; spacer 0.30 mm,9892 s
same,t eff unstirred (experimental),[6]; spacer 0.60 mm,26 590 s
same,experimental effective diffusion time,"[6]; spacer 1 mm (1000 μm), b26 prints unit as hours",15.5 h
same,t eff unstirred (experimental),[6]; spacer 1.00 mm,55 687 s
same,experimental effective diffusion time,[6]; spacer 150 μm,1.5 h
same,increase in equilibration time of the sensing chamber in absence of mixing,"[6]; spacer 150 μm, unstirred experimental vs stirred theoretical",300 fold
same,SPR sensitivity without microporous membrane,[7],2221 nm/RIU
H[dW]A[AzaTyr][dF]K-NH2 (reading uncertain; also: printed as His-D-Trp-Ala-AzaTyr-D-Phe-Lys-NH2) [DBG178 (His-D-Trp-Ala-AzaTyr-D-Phe-Lys-NH2)],SPR response at the highest concentration,[8],0.78 nm
same,SPR response at 7.5 uM,[9],0.46 nm
same,Kd,[10],17 µM
same,SPR response at 7.5 uM,[10],0.49 nm
same,SPR response at 8.75 uM,[10],0.71 nm
same,SPR response at the highest concentration,[10],0.89 nm
same,SPR signal change at 10 uM,[10],0.28 nm
